From paper PMC6923798 (Bioorganic chemistry, 2018)
Where two headings read alike, the source gives them in different places.

Assays:
K-562 = assay: MTT anti-proliferative assay; format: cell-based, human; details: read-out: IC50 ± SD, K-562
c-Src = c-Src (Homo sapiens, UniProt P12931); assay: Src kinase assay; format: biochemical
KG-1a = assay: MTT anti-proliferative assay; format: cell-based, human; details: read-out: IC50 ± SD, KG-1a
[1] = test system: full NCI panel of 60 cell lines; assay: NCI in vitro one dose anticancer assay; format: cell-based, human; details: 48 h; for inhibition at 10 µM: Homo sapiens, 60 cell, read-out: Mean growth inhibition %
In short: (§1)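 NCI protocol. Test compound added once at 10−5 M to ~60 human tumour lines from nine subpanels. Incubated 48 h at 37 °C, 5% CO2, 95% air, 100% relative humidity. Endpoint by sulforhodamine B protein staining with spectrophotometric absorbance. Growth of treated cells reported as percent of untreated cells.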

EGFR = EGFR (Homo sapiens, UniProt P00533); assay: EGFR kinase assay; format: biochemical
EGFR, sequence (P00533 25-1210): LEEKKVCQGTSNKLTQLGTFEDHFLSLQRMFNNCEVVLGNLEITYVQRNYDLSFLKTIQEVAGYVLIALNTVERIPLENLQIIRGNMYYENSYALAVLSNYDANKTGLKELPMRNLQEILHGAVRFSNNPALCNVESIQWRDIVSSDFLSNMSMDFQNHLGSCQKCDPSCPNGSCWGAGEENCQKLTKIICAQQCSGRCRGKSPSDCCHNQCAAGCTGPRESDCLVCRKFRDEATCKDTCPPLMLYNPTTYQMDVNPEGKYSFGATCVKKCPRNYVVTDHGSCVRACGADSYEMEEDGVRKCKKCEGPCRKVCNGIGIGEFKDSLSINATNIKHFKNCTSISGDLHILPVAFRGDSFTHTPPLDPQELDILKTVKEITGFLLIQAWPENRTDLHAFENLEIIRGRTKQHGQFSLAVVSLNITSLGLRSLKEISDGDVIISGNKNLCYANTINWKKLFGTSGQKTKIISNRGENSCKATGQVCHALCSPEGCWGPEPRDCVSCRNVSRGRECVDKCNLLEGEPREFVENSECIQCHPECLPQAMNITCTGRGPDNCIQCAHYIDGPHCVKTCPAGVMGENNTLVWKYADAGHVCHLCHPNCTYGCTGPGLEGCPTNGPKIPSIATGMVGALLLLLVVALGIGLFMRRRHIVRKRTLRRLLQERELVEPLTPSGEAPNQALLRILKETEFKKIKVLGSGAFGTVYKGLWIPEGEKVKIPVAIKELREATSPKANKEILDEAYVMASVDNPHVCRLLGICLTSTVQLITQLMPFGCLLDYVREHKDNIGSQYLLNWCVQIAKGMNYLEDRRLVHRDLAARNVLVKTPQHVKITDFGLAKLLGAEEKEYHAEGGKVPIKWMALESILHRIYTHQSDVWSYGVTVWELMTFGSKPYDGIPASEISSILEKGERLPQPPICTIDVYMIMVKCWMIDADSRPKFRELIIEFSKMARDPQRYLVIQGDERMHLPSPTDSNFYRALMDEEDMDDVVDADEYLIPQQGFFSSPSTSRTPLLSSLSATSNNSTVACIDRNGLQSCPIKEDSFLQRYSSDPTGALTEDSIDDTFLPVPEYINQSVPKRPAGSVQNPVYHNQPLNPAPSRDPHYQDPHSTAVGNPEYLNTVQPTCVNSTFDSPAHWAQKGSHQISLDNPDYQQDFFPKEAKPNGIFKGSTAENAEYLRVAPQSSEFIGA

Jurkat = assay: MTT anti-proliferative assay; format: cell-based, human; details: read-out: IC50 ± SD, Jurkat
STAT3 = STAT3 activation assay; format: cell-based, human; details: K-562 cells, 10 μM, 24 h, nuclear extracts
In short: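 K562 cells seeded overnight in 10 cm plates, then given vehicle, test compound (10 μM) or WP1066 (positive control) for 24 h. Nuclear fractions extracted by kit. STAT3 activation measured in nuclear extracts by TransAM STAT3 ELISA per manufacturer. Mean ± SD of three independent experiments, each in triplicate.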

IL-6 = IL-6 ELISA in K-562 cells; format: cell-based, human; details: Homo sapiens, K562, 24 h, read-out: IL-6 protein levels (% of control)
In short: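 K-562 cells exposed 24 h to vehicle (DMSO), test compound at 10 μM or dexamethasone (positive control). IL-6 secreted into cell-free supernatant quantified by human IL-6 ELISA kit. Expressed as % of vehicle control, mean ± SD of three independent experiments, each in triplicate. Time course: in 12-well plates, medium changed when compound (10 μM) added, and media sampled at 0, 1, 4, 8, 12, 24, 48 h.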

K-562 cell line = assay: NCI in vitro one dose anticancer assay; format: cell-based; details: Homo sapiens, K562, 48 h, read-out: % growth inhibition
In short: as §1

SR cell line = assay: NCI in vitro one dose anticancer assay; format: cell-based; details: Homo sapiens, 48 h, read-out: % growth inhibition
In short: as §1

RPMI-8226 cell line = assay: NCI in vitro one dose anticancer assay; format: cell-based; details: Homo sapiens, RPMI-8226, 48 h, read-out: % growth inhibition
In short: as §1

MOLT-4 cell line = assay: NCI in vitro one dose anticancer assay; format: cell-based; details: Homo sapiens, MOLT-4, 48 h, read-out: % growth inhibition
In short: as §1

c-Src, sequence (P12931 whole entry): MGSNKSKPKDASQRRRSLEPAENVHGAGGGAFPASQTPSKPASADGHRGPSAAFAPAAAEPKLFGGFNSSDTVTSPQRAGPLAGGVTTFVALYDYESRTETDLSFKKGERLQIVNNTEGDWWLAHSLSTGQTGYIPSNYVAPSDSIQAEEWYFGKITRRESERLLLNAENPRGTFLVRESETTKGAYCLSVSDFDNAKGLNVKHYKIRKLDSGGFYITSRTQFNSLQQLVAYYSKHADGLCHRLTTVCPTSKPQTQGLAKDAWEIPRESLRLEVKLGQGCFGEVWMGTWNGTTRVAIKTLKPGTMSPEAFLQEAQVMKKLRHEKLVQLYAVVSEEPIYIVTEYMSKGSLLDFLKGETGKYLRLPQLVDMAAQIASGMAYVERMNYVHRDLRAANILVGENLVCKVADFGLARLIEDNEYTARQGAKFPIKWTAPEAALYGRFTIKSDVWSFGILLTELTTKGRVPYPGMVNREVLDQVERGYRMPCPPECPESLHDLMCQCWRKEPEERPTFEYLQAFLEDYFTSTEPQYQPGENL

Compound | IC50 (K-562; MTT, 24 h treatment) [µM] | IC50 (c-Src; read-out: Src (IC50 μM), PGT substrate, ATP 50 μM) [µM] | IC50 (KG-1a; MTT, 24 h treatment) [µM] | Mean growth inhibition % ([1]; 10 μM, SRB, mean over NCI 60 cell line panel) [%] | IC50 (EGFR; read-out: EGFR (IC50 μM), PGT substrate, ATP 50 μM) [µM] | IC50 (Jurkat; MTT, 24 h treatment) [µM] | inhibition of STAT3 activation (STAT3) | IC50 (K-562; Homo sapiens, K562, 24 h) [µM] | IC50 (c-Src) [µM] | IC50 (KG-1a; Homo sapiens, KG-1a, 24 h) [µM] | inhibition at 10 µM [1] [%] | IC50 (EGFR) [µM] | IC50 (Jurkat; Homo sapiens, Jurkat, 24 h) [µM] | activity at 10 µM (IL-6) [%] | inhibition at 10 µM (K-562 cell line) [%] | inhibition at 10 µM (SR cell line) [%] | inhibition at 10 µM (RPMI-8226 cell line) [%] | inhibition at 10 µM (MOLT-4 cell line) [%]
O=C(CSc1nnc(-c2ccccc2)o1)Nc1ccc(C(=O)C=Cc2ccccc2)cc1 [Compound 8a, N-(4-(3-Phenyl)acryloyl)phenyl-2-((5-phenyl-1,3,4-oxadiazol-2-yl)thio)-acetamide] | 7.21 ± 0.35 | 4.5 ± 1.2 | 8.85 ± 0.22 | 37.77 | 1.23 ± 0.25 | 8.47 ± 1.03 | most effective | – | – | – | – | – | – | – | – | – | – | –
COc1ccc(-c2nnc(SCC(=O)Nc3ccc(C(=O)C=Cc4cc(OC)c(OC)c(OC)c4)cc3)o2)cc1 [Compound 8n, 2-(5-(4-Methoxyphenyl)-1,3,4-oxadiazol-2-ylthio)-N-(4-(3-(3,4,5-tri-methoxyphenyl)acryloyl)phenyl)acetamide] | – | – | – | – | – | – | most effective | 10.2 ± 0.94 | 6.24 ± 0.86 | 16 ± 0.96 | 27.3 | 2.35 ± 0.95 | 13.15 ± 0.08 | 20 to 23 | 35.8 to 152 | 32.9 to 160 | – | –
COc1ccc(-c2nnc(SCC(=O)Nc3ccc(C(=O)C=Cc4ccc(Cl)cc4)cc3)o2)cc1OC [Compound 8p, N-(4-(3-(4-chlorophenyl)acryloyl)phenyl)-2-((5-(3,4-dimethoxyphenyl)-1,3,4-oxadiazol-2-yl)thio)acetamide] | – | – | – | – | – | – | moderate activities | 16.1 ± 1.08 | 13.7 ± 0.89 | 22.5 ± 1.07 | 28.2 | 13.3 ± 0.65 | 17.2 ± 0.79 | 30 to 75 | – | 32.9 to 160 | 31.3 to 144 | 31.9 to 108
COc1ccc(-c2nnc(SCC(=O)Nc3ccc(C(=O)C=Cc4cc(OC)c(OC)c(OC)c4)cc3)o2)cc1OC [Compound 8s, 2-((5-(3,4-Dimethoxyphenyl)-1,3,4-oxadiazol-2-yl)thio)-N-(4-(3-(3,4,5-trimethoxyphenyl)acryloyl)phenyl)acetamide] | – | – | – | – | – | – | moderate activities | 15.1 ± 0.25 | 15.3 ± 1.25 | 32.1 ± 0.64 | – | 12.3 ± 0.8 | 25.1 ± 0.45 | 30 to 75 | 35.8 to 152 | 32.9 to 160 | 31.3 to 144 | –
